Experimental data as given in ChEMBL document CHEMBL4024790 (J Med Chem, 2018).
Active and inactive are the calls of the source. The calls are words filed in the database; no cut-off is given here.

Key:
[1] = system: Rattus norvegicus; experiment: Effect on risperidone-induced antipsychotic activity in Long Evans rat at 0.32 to 3.2 mg/kg, sc by conditioned avoidance responding assay; format: functional, organism-based
Procedure, shortened: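 Rats dosed SC at 0.32, 1.0 and 3.2 mg/kg; conditioned avoidance responding also run in combination with risperidone 0.032 mg/kg.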

[2] = system: Rattus norvegicus; experiment: Cardiotoxicity in rat at 5 to 250 mg/kg/day, po up to 15 days by microscopic method; format: toxicity, organism-based; conditions: in vivo, 360 h
Procedure, shortened: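 Exploratory rat toxicity study, oral dosing at 5, 50 and 250 mg/kg/day for up to 15 days, with microscopic examination of heart and vasculature and measurement of plasma and brain exposure.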

[3] = target: Cytochrome P450 2C19 (Homo sapiens, UniProt P33261); experiment: Inhibition of recombinant human CYP2C19; format: ADME; conditions: recombinant enzyme
Chain of Cytochrome P450 2C19 (P33261 whole entry): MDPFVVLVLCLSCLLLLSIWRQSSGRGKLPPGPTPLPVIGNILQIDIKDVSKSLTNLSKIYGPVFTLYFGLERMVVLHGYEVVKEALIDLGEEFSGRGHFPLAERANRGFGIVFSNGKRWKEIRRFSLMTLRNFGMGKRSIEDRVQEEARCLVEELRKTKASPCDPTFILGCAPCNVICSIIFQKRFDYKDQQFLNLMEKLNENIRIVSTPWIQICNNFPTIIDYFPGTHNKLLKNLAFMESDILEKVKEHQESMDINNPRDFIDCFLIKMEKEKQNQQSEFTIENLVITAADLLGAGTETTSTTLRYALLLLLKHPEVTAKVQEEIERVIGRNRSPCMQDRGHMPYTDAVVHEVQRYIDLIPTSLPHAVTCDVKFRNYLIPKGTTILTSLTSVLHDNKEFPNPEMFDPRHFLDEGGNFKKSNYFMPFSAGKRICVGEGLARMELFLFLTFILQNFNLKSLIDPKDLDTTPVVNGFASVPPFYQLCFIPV

[4] = species: Mus musculus; experiment: Effect on cAMP level in CD-1 mouse brain cortex by immunoassay; format: functional
Procedure, shortened: (§1)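 CD-1 mice dosed SC (solution in 20% SBE-β-CD with 2 molar equivalents 1N HCl, 1 mL/kg); euthanized by focused microwave irradiation of brain; cortex, striatum, hippocampus homogenized in 0.5 N HCl, centrifuged; cyclic nucleotides in supernatant by enzyme immunoassay. Unbound brain exposure from satellite animals; dose-response and time-course data combined with linear model; one-way ANOVA with Fisher's PLSD.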

[5] = Plasma clearance in Wistar Han rat at 1 mg/kg, iv by LC-MS/MS analysis; format: ADME, organism-based
Procedure, shortened: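 Single iv dose to male Wistar-Han rats (1 mg/kg) or dogs (0.3 mg/kg), given as a solution in 20% (w/v) SBECD with HCl. Dose volume 1 mL/kg in rats and 0.4 mL/kg in dogs. Blood taken by carotid artery cannula from 2 min to 24 h into K2EDTA (rat) or K3EDTA (dog) tubes. Plasma analysed by LC-MS/MS with positive electrospray after acetonitrile precipitation with internal standard.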

[6] = species: Mus musculus; experiment: Increase in cGMP level in CD-1 mouse brain cortex assessed as unbound brain concentration required to show the effect by immunoassay; format: functional; procedure, shortened: as §1
[7] = Ratio of unbound brain concentration to unbound plasma concentration in po dosed beagle dog; format: ADME, organism-based, Canis lupus familiaris; conditions: brain and plasma, read-out: K(p,uu,brain)
Procedure, shortened: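 Compound given sc to mice, iv and/or sc to rats, po to dogs and sc to monkeys; sc doses as a solution in 20% SBE-BCD + 2 molar equiv 1N HCl. Plasma, whole brain and CSF taken at matched times from 2 min to 24 h and quantified by LC-MS/MS. Fraction unbound in plasma and brain homogenate (diluted 4-fold, dilution factor 5 applied) by 6 h equilibrium dialysis against phosphate buffer at 37°C.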

[8] = Passive permeability in RRCK cells; format: ADME, cell-based, Canis lupus familiaris, MDCKII-LE; conditions: dog, MDCK; read-out: permeability

Compound: Cc1nc(-c2cnn(C)c2-c2ccc(C(F)(F)F)cn2)c2c(N3CCC3)ncnn12 [PF-05180999]
- Activity [1]: inactive
- Activity [2]: Non-Toxic
- inhibition (INH) [3]: Not Active
- Activity [4]: inactive
- clearance [5]: 122 mL/min/kg
- fEC50 [6]: 79.4 nM
- Kp uu [7]: 0.58
- Papp [8]: 26 ×10⁻⁶ cm/s
